Data on four compounds can be found in ChEMBL document CHEMBL1147067, “Inhibitors of metabolism rescue cell death in Huntington's disease models” (Proc Natl Acad Sci U S A, 2007).

For data set [1], the species on record is Rattus norvegicus. Put plainly: Activation of AKT in rat striatal neuronal N548 mutant cells at 50 uM by Western blotting. Summed up: (§1)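 N548 mutant htt-expressing striatal cells were treated with compound or vehicle (0.1% DMSO) in serum-deprived medium (0.5% FCS, 39°C) or in 10% serum medium. Lysates were Western blotted with phospho-specific antibodies against AKT Ser473, AKT Thr308 and ERK Thr202/Tyr204. Total AKT, total ERK and tubulin served as controls. The concentration series was read at 8 h.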
On the technique in general: Immunoblotting shows a protein as a band on a membrane.

Data set [2] is filed under the species Rattus norvegicus. Put plainly: Activation of ERK in […] rat striatal neuronal N548 mutant cells at 10 uM after 6 hrs by Western blotting. To be noted: 50 uM, in the assay text read “50 uM” for “10 uM”. Summed up:
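N548 mutant htt-expressing striatal cells were exposed to compound or vehicle (0.1% DMSO) in serum-deprived medium (0.5% FCS, 39°C). Lysates were analysed by Western blotting with a phospho-specific antibody against threonine 202/tyrosine 204 ERK. Total ERK and tubulin served as controls.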

Data set [3] can be described thus: Cell death rescue in rat striatal neuron N548 mutant cells. The data set is classed as functional.
The subject of data set [4] is Caenorhabditis elegans. Put plainly: Toxicity in Caenorhabditis elegans Huntington's disease model. Type of data set: organism-based. To be noted: for TC50: caenorhabditis elegans, in vivo.
For data set [5], the system named is Caenorhabditis elegans. Put plainly: Cell death rescue of ASH neuronal cells in Caenorhabditis elegans Huntington's disease model. Type of data set: functional, organism-based. Summed up: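 pqe-1;Htn-Q150 C. elegans L1 larvae, which express human htt 1–171 with 150Q in ASH neurons, were kept at 15°C in liquid S medium with E. coli OP50 and compound or DMSO (1.5%). A starvation variant used L1-arrested larvae without food at 25°C. ASH survival was scored as GFP fluorescence in live animals, 100 neurons in more than 50 animals per treatment per time point.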

In data set [6] the test system is Drosophila. Put plainly: Toxicity in drosophila Huntington's disease model. The data set is classed as organism-based. The conditions noted are these: in vivo.
A short description of data set [7]: Toxicity in rat striatal neuronal N548 mutant cells. The conditions noted are these: read-out: TC50 (the source's name).
In data set [8] the test system is Drosophila. In words: Cell death rescue of neuronal cells in drosophila Huntington's disease model. The data set is classed as functional, organism-based. Summed up: (§2)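 Flies of Drosophila HD strain 8534, which express human htt 1–170 with 120Q in the eye, were fed compound mixed into food (renewed every 2 days) or vehicle (0.1% DMSO) at 25°C. Rhabdomeres per ommatidium were counted by the pseudopupil technique at 9 days post-eclosion, blinded, with equal numbers of males and females. 8–10 flies per treatment, 35 ommatidia each; Student's t test.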

Data set [9] is described as follows: Cell death rescue in rat striatal neuron N548 mutant cells relative to rotenone. Type of data set: functional.
The species entered for data set [10] is Rattus norvegicus. In words: Activation of NF-kappaB in rat striatal neuronal N548 mutant cells.
The target of data set [11] is Tyrosine-protein kinase JAK2 (Rattus norvegicus) (UniProt Q62689). In words: Activation of JAK2 in rat striatal neuronal N548 mutant cells.
Tyrosine-protein kinase JAK2 (Rattus norvegicus), sequence (Q62689 whole entry): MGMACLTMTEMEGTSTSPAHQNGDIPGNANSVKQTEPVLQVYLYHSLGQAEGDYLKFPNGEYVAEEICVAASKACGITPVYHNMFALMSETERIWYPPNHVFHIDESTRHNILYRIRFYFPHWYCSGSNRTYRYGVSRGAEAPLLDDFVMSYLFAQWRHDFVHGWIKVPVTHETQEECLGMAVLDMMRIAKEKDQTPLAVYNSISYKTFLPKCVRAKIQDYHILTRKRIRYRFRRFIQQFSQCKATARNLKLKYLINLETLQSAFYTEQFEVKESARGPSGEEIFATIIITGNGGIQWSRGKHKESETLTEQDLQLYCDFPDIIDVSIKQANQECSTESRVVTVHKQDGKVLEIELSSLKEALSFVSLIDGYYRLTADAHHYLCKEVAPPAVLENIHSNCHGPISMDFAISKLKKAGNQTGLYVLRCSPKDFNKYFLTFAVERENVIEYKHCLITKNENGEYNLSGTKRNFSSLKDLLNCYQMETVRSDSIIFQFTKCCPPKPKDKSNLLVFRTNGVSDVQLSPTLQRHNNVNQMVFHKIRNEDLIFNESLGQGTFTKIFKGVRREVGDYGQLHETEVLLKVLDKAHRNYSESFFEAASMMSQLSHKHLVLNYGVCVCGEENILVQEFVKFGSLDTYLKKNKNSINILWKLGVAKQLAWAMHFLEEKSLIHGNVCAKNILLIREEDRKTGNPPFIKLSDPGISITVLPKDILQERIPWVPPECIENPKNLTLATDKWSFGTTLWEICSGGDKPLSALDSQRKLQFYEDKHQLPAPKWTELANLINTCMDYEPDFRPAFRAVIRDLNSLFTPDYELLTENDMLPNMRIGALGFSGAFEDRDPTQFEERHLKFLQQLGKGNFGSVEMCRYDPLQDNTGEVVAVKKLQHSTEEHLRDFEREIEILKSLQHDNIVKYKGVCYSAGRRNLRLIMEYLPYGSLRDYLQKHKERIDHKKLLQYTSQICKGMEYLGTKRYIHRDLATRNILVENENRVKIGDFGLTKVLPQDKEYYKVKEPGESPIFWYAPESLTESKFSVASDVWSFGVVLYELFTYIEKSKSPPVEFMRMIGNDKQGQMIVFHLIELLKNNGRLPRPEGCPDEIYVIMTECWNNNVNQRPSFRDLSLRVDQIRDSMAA
Data set [12] is filed under the species Rattus norvegicus. Put plainly: Activation of AKT in rat striatal neuronal N548 mutant cells at 10 uM by Western blotting. Summed up:
as §1

The target in data set [13] is Glycogen synthase kinase-3 beta (Rattus norvegicus) (UniProt P18266). Put plainly: Activation of GSKbeta in rat striatal neuronal N548 mutant cells.
Glycogen synthase kinase-3 beta (Rattus norvegicus), sequence (P18266 whole entry, looked up): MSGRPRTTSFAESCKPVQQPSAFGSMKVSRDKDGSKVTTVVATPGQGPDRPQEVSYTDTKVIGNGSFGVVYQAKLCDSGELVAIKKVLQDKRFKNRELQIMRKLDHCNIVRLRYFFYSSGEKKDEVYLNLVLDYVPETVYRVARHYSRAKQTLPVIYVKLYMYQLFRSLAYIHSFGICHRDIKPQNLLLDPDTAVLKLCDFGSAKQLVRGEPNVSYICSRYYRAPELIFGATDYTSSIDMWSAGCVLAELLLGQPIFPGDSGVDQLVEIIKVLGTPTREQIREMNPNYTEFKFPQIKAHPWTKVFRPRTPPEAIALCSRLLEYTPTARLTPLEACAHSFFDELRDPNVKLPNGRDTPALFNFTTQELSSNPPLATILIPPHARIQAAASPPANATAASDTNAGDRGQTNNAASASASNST
For data set [14], the species on record is Rattus norvegicus. Put plainly: Cell death rescue in DNA-deficient rat striatal neuronal N548 mutant cells at 10 uM. Type of data set: functional.
The species entered for data set [15] is Rattus norvegicus. In words: Decrease in ATP levels in rat striatal neuronal N548 mutant cells after 8 hrs in serum-deprived medium by luminescence-based assay in presence of glucose. The data set is classed as functional. Summed up: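 N548 mutant cells were plated at 10^5 cells per 60-mm dish, treated, and after 8 h in serum-deprived medium were lysed. Total ATP was measured by luciferase luminescence (12 s integration), normalized to cell number, and expressed relative to untreated cells at 0 h (100%). Triplicate, mean ± SD.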

For data set [16], the species on record is Rattus norvegicus. In words: Activation of AKT in DNA-deficient rat striatal neuronal N548 mutant cells at 10 uM after 6 hrs by Western blotting.
For data set [17], the system named is Drosophila. In words: Decrease in rhabdomere degeneration in Drosophila photoreceptor assessed as number of rhabdomeres per ommatidium at day 9. The data set is classed as functional, organism-based. Summed up:
as §2

The species named for data set [18] is Rattus norvegicus. Put plainly: Suppression of cell death in rat striatal neuronal N548 mutant cells assessed as suppression of caspase 7 activation by Western blotting. The data set is classed as functional. Summed up: (§3)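 Serum-deprived N548 mutant cells (0.5% FCS, 39°C) were treated with compound or DMSO. Cleaved active caspase 3 and caspase 7 fragments were detected by Western blotting, with tubulin as loading control.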

Data set [19] is filed under the species Rattus norvegicus. In words: Cell death rescue in rat striatal neuronal N548 mutant cells analysed every day for 7 days at 10 uM by trypan blue dye-exclusion assay. The data set is classed as functional. Summed up:
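Death was induced in N548 mutant cells by switching to 0.5% FCS medium at 39°C, with compound or DMSO present. Viability was measured daily for 7 days by automated trypan blue (0.4%) dye exclusion, counting at least 200 cells per sample and reporting % trypan blue-negative cells. Two independent experiments were run, each in duplicate.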

The species named for data set [20] is Rattus norvegicus. Put plainly: Activation of ERK in rat striatal neuronal N548 mutant cells at 50 uM by Western blotting. Summed up:
as §1

Data set [21] deals with MAP kinase p38 (Homo sapiens) (UniProt O15264+Q15759+Q16539+P53778). Put plainly: Activation of p38 MAPK in rat striatal neuronal N548 mutant cells.
Data set [22] is filed under the species Rattus norvegicus. In words: Cell death rescue in rat striatal neuronal N548 mutant cells by calcein acetoxymethyl ester assay. Type of data set: functional. Summed up:
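N548 mutant cells in serum-deprived medium (0.5% FCS, 39°C) were treated across a dose range. Viability was read by calcein acetoxymethyl ester fluorescence and expressed as fold increase over DMSO-treated cells. Triplicate wells, mean ± SD.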

Data set [23] can be described thus: Decrease in htt expression in rat striatal neuron N548 mutant cells assessed as visible htt aggregation after 12 hrs by Western blotting. Type of data set: functional. The arrangement: scale not given: the % may be the effect or the level left.
Data set [24] addresses Glycogen synthase kinase-3 alpha (Rattus norvegicus) (UniProt P18265). Put plainly: Activation of GSKalpha in rat striatal neuronal N548 mutant cells.
The species entered for data set [25] is Rattus norvegicus. Put plainly: Activation of AKT in rat striatal neuronal N548 mutant cells after 8 hrs by Western blotting. Summed up: as §1
The species entered for data set [26] is Rattus norvegicus. In words: Cell death rescue in rat striatal neuronal N548 mutant cells at 10 uM after 2 days by calcein acetoxymethyl ester assay in presence of LY-294002. The data set is classed as functional.
The species named for data set [27] is Rattus norvegicus. In words: Suppression of cell death in rat striatal neuronal N548 mutant cells assessed as suppression of caspase 3 activation by Western blotting. The data set is classed as functional. Summed up: as §3
For data set [28], the species on record is Rattus norvegicus. In words: Cell death rescue in rat striatal neuronal N548 mutant cells at 10 uM after 2 days by calcein acetoxymethyl ester assay in presence of U0126. Type of data set: functional.
For data set [29], the species on record is Rattus norvegicus. In words: Activation of ERK in rat striatal neuronal N548 mutant cells after 8 hrs by Western blotting. Summed up:
as §1

The species entered for data set [30] is Rattus norvegicus. In words: Activation of ERK in rat striatal neuronal N548 mutant cells at 10 uM by Western blotting. Summed up: as §1

Active and inactive are the calls of the source. The rule behind the calls is not given here.

Glycogen synthase kinase-3 alpha (Rattus norvegicus), sequence (P18265 whole entry): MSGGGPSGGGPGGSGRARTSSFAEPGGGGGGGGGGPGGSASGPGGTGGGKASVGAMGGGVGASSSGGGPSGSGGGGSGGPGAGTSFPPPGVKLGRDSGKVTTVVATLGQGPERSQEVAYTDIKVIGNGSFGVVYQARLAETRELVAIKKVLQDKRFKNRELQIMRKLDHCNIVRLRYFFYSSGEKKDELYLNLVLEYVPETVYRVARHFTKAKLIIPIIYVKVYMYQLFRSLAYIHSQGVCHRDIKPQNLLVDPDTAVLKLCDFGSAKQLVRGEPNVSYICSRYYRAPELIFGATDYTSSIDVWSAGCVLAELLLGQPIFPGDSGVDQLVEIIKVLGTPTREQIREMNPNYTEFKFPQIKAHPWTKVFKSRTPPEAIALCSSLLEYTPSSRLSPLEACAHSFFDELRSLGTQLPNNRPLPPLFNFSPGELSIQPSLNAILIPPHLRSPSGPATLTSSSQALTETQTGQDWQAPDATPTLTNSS

Turning to `CC(C)(C)OC(=O)N[C@@H](CC(=O)O)C(=O)CF`, the outcome in the data set filed under Rattus norvegicus [1] and in the data set listed under Rattus norvegicus [2] was Active.
`O=[N+]([O-])c1ccc(O)c([N+](=O)[O-])c1` [2,4-DINITROPHENOL]: the EC50 (commonly the concentration at which the effect is half-maximal) in [3] was 200 µM; with Caenorhabditis elegans [5] it was 700 µM; in the data set on Drosophila [8], 1250 µM. The TC50 in the data set with Caenorhabditis elegans [4] is 2000 µM; with Drosophila [6], 10000 µM. In addition, the CC50 in data set [7] stood at 16000 µM. The compound also gave an Activity in data set [9] of 1.
For the compound `C=C(C)[C@H]1Cc2c(ccc3c2O[C@@H]2COc4cc(OC)c(OC)cc4[C@@H]2C3=O)O1` [ROTENONE], the outcome (in the data set filed under Rattus norvegicus [10]; in [11]; in data set [13]; in the data set listed under Rattus norvegicus [15]; in [21]; in [24]) was inactive. Also, the outcome in the data set listed under Rattus norvegicus [26] and in the data set listed under Rattus norvegicus [28] was inactive. Moreover, the outcome in the data set filed under Rattus norvegicus [12], in the data set filed under Rattus norvegicus [14], in the data set listed under Rattus norvegicus [16], in the data set on Drosophila [17], in the data set listed under Rattus norvegicus [18] and in the data set listed under Rattus norvegicus [19] was Active. In addition, the outcome in the data set listed under Rattus norvegicus [1], in the data set filed under Rattus norvegicus [20], in the data set filed under Rattus norvegicus [22], in the data set listed under Rattus norvegicus [27] and in the data set filed under Rattus norvegicus [30] was Active. In addition, the EC50 in [3] was found to be 0.5 µM; in the data set with Caenorhabditis elegans [4] (Caenorhabditis elegans) it was 2 µM; in the data set on Caenorhabditis elegans [5] it was 2 µM; with Drosophila [8], 10 µM. Moreover, the TC50 was found to be 16 µM in the data set on Caenorhabditis elegans [4] and 50 µM in the data set with Drosophila [6]. The Activity in data set [23] was less than 1%; in the data set listed under Rattus norvegicus [25], “Dose-dependent effect”; in the data set filed under Rattus norvegicus [29], “Dose-dependent effect”. Moreover, the CC50 in data set [7] was found to be 40 µM.
Regarding `[F-].[Na+]` [SODIUM FLUORIDE], a half-maximal response in [3] (EC50) required 2000 µM. Further, in data set [7], the CC50 was determined as 10000 µM. For the same compound, the Activity in data set [9] was found to be 0.6.
